Screening data (PubChem BioAssay)
Scp1 inh: Scp-1 phosphatase inhibitors, primary screen, biochemical, colorimetric, uHTS. inhibition, % at 20 µM. AID 493091, 2011. Recombinant Scp1, phosphopeptide, malachite green phosphate absorbance. 340,000 compounds, 0.88% hits. Carboxy-terminal domain RNA polymerase II polypeptide A small phosphatase 1 (Homo …;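 active = inhibition above about 50% at 20 µM, limit read from the data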
Target sequence (Q9GZU7 76-261 limits assumed): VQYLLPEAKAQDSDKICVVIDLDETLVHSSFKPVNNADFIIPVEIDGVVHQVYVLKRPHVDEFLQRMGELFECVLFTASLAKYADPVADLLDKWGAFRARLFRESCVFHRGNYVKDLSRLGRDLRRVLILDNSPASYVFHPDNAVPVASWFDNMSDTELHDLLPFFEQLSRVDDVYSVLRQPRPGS
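Assay system: SCP-1 catalytic fragment, aa 76-261 | Buffer or medium: Tris acetate buffer pH 5.5 with MgCl2 and Tween-20 | Compound: One concentration, 20 µM, with 1.0% DMSO | Also added: Phospho 17-mer peptide substrate | Signal: Absorbance at 630 nm | Incubation: 45 min enzyme reaction at room temperature | Measure: % inhibition of SCP-1 phosphate liberation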
LMPTP block: LMPTP phosphatase inhibitors, primary screen, biochemical, fluorescence intensity, uHTS. Low molecular weight phosphotyrosine protein phosphatase (Homo sapiens), P24666. inhibition, % at 20 µM. 360,000 compounds, 0.22% hits. AID 651560, 2012. recombinant LMPTP-A, OMFP fluorogenic substrate;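 active = compounds that cut the enzyme signal by at least half of the control window in the single-dose screen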
Target sequence (P24666 whole entry, looked up): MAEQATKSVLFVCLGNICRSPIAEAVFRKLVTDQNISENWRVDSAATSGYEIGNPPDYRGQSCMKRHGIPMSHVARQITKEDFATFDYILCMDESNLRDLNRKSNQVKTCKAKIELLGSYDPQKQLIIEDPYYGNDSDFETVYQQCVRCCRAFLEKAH
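Test system – LMPTP-A phosphatase enzyme · Quantity – 0.625 nM LMPTP-A final · Reagent – OMFP substrate, 400 µM final · Dosing – one test concentration per compound, 20 µM, with 3% DMSO overall · Timing – 50 min enzyme reaction at room temperature, protected from light · Detection – fluorescence intensity · Controls – substrate-only low control, DMSO enzyme-plus-substrate high control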
STEP block: STEP phosphatase inhibitors, primary screen, biochemical, fluorescence intensity, uHTS. Tyrosine-protein phosphatase non-receptor type 5 (Homo sapiens), P54829. recombinant STEP, OMFP fluorogenic substrate. inhibition, % at 20 µM. 360,000 compounds, 0.25% hits. AID 588621, 2011;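 active = inhibition at 20 µM, scaled per plate between control wells, above about 37%, limit read from the data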
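Material: STEP (striatal-enriched tyrosine phosphatase) enzyme, cell-free | Medium: 50 mM Bis-Tris pH 6.0 with 2.5 mM DTT and 0.005% Tween 20 | Read-out: Percent inhibition scaled to no-enzyme and uninhibited-enzyme controls, plate-pattern corrected | Signal: Fluorescence read at 480 nm ex / 540 nm em | Times: 20 min reaction, room temperature, in the dark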
PP1 inh: PP1-alpha phosphatase inhibitors, primary screen, counter-screen for PP5 inhibitor project, biochemical, fluorescence, OMFP substrate, single point. Serine/threonine-protein phosphatase PP1-alpha catalytic subunit (Homo sapiens), P62136. purified PP1alpha. inhibition, % at 6.7 µM. 320,000 compounds, 0.9% hits. AID 2235, 2010;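 active = inhibition above the mean inhibition of all tested compounds plus 3 SD, computed separately for each screening campaign, cut at about 15% in these data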
Target sequence (P62136 whole entry, looked up): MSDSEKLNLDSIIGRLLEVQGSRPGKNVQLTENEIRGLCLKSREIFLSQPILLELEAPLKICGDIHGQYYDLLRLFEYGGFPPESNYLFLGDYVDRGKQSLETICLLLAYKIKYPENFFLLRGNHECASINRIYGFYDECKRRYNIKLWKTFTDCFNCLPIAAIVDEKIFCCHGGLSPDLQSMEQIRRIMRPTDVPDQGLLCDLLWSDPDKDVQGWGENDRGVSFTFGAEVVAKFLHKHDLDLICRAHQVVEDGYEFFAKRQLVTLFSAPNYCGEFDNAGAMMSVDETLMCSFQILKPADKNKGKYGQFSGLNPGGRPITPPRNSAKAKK
PP5 inh: PP5 phosphatase inhibitors, primary screen, biochemical, fluorescence; 320,000 compounds, 0.18% hits; Serine/threonine-protein phosphatase 5 (Homo sapiens), P53041; purified PP5c, OMFP substrate fluorescence; inhibition, % at 6.7 µM;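 active = inhibition above the campaign's mean inhibition across all tested compounds plus 3 SD, cut at about 9.5% in these data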
Scp-1 conf: Scp-1 phosphatase inhibitors, retest, confirmation, biochemical, colorimetric, single concentration; AID 540281, 2011; shares compounds with Scp1 inh; inhibition, % at 20 µM; 2,500 compounds, 61% hits; recombinant SCP-1 catalytic domain, phosphate release, malachite green absorbance
MG interference: colorimetric readout interference by compounds, confirmation, artefact control for Scp-1 inhibitor project, biochemical, single concentration; AID 540313, 2011; shares compounds with Scp1 inh; apparent inhibition (interference), % at 20 µM; Colorimetric interference counterscreen, malachite green absorbance 630 nm; 2,500 tested, under 10 active;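 note: compounds added after enzyme reaction finished so only phosphate colour detection is probed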
Scp1 DSF: Scp-1 binding by thermal shift, confirmation, orthogonal assay for Scp-1 inhibitor project, biophysical, differential scanning fluorimetry. shares compounds with Scp1 inh. Recombinant SCP1, Sypro Orange thermal shift Tm. thermal shift relative to vanadate control, % at 40 µM. 1,500 compounds, 25% hits;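 active = substances whose mean melting-temperature shift, as a percentage of the reference inhibitor's shift, reaches about 5.3%, limit read from the data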
Of the large screens only hits and unclear results are named; the others gave an inactive call (follow-up assays come after a bar, where shown). Rows were chosen to be rich in hits. Some 1.9% of all compounds tested hit in one or more screens of this group.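 Rule for the calls, unless noted: active = inhibition of at least 30% at 20 µM; inactive = the rest.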

COC(=O)c1ccc(/C=N/NC(=O)c2cccc(F)c2)cc1	Scp1 inh 87 | Scp-1 conf 48 | MG interference inactive | Scp1 DSF inactive
CCOC(=O)Cn1c2[n+](c3ccccc31)CC(O)CS2 (stereo not drawn)	Scp1 inh 102 | Scp-1 conf 91 | MG interference inactive | Scp1 DSF inactive
Cc1ccc2c(c1)C(=O)N1[C@H]3c4cc(Br)ccc4OC[C@@H]3[C@H](c3ccccc3)[C@]1(C)C(=O)N2	none (no result: PP1 inh, PP5 inh)
N#CC(C#N)=Cc1cccn1-c1ccc(C(=O)O)cc1	Scp1 inh 70 | Scp-1 conf 61 | MG interference inactive | Scp1 DSF inactive
COc1cc(OC)c(NC(=O)c2cc3ccccc3cc2O)cc1Cl	none (no result: PP1 inh, PP5 inh)
CCn1nnnc1SCC(=O)Nc1nc(C)c(C)s1	none
CCOc1cc(Br)c(Br)c(C=Nc2ccc(NC(C)=O)cc2)c1O	Scp1 inh 75 | Scp-1 conf 72 | MG interference inactive | Scp1 DSF inactive
CCCCN(C(=O)c1cccc(-n2cccc2)c1)c1c(N)n(CCCC)c(=O)[nH]c1=O	Scp1 inh 70 | Scp-1 conf inactive | MG interference inactive
Cc1ccoc1C(=O)NCc1occc1C(=O)O	Scp1 inh 50 | Scp-1 conf 34 | MG interference inactive | Scp1 DSF inactive
CCOc1ccc(C(=O)Nc2cccc(-c3cc4ccccc4oc3=O)c2)cc1[N+](=O)[O-]	Scp1 inh 93 | Scp-1 conf inactive | MG interference inactive
CC1CCN(C(=O)COC(=O)/C=C/c2ccco2)CC1	Scp1 inh 65 (no result: PP1 inh, PP5 inh) | Scp-1 conf inactive | MG interference inactive
COc1ccc(NC(=O)N(C)C[C@H]2Oc3ccc(NC(=O)Nc4ccc(C(F)(F)F)cc4)cc3C(=O)N([C@H](C)CO)C[C@@H]2C)cc1	Scp1 inh 50 (no result: PP1 inh, PP5 inh) | Scp-1 conf inactive | MG interference inactive
COC(=O)c1ccc(CNC(=O)c2cc3ccccc3oc2=O)cc1	none
N#Cc1ccc(C(=O)Nc2ccc3ccccc3c2)cc1	none
CC1Cc2ccccc2N1C(=O)COC(=O)CNC(=O)c1ccc(Br)o1 (stereo not drawn)	none
COc1ccc(CNC(=O)c2cc3c(=O)[nH]c4ccccc4c3n2C)cc1	none
OCCNc1nc(Nc2ccccc2Cl)nc(N2CCCC2)n1	none
Cc1nn(S(=O)(=O)N2CCCCC2)c(C)c1Br	none
CCOC(=O)C1(C)CCN1C(=O)c1ccc(C#N)cc1 (stereo not drawn)	none (no result: Scp1 inh, PP1 inh, PP5 inh)
Cc1[nH]n(-c2ccccc2)c(=O)c1/C=N/NC(=O)c1cccc([N+](=O)[O-])c1	none
O=C1CCCN1CCCNC(=S)Nc1ccccc1	none | Scp-1 conf inactive | MG interference inactive
COc1ccc(S(=O)(=O)N(C)C[C@H]2Oc3ccc(NC(=O)c4ccncc4)cc3C(=O)N([C@H](C)CO)C[C@@H]2C)cc1	Scp1 inh 74 (no result: PP1 inh, PP5 inh) | Scp-1 conf inactive | MG interference inactive
CCOc1ccc(N2CC(C(=O)Nc3ccc(N4CCOCC4)cc3)CC2=O)cc1 (stereo not drawn)	none | Scp-1 conf inactive | MG interference inactive
CC(C)(C)c1cc(NC(=O)Nc2ccccc2)no1	none
Cc1noc(C)c1NC(=O)N(C)C[C@H]1Oc2ccc(NC(=O)Nc3ccccc3)cc2C(=O)N([C@H](C)CO)C[C@@H]1C	Scp1 inh 65 (no result: PP1 inh, PP5 inh) | Scp-1 conf inactive | MG interference inactive
Nc1[nH]c(=O)[nH]c(=O)c1N=Nc1cccc(Cl)c1	none
Cc1ccc2c(c1)C(=O)N1[C@H]3c4cc(C)ccc4OC[C@@H]3[C@H](c3ccccc3)[C@]1(C)C(=O)N2	none (no result: PP1 inh, PP5 inh)
O=C(c1cc(F)ccc1F)N1CCC(N2CCC(C(=O)N3CCCC3)CC2)CC1	none
Cc1cc(C)n2c(SC/C(O)=C(\C#N)c3nc4ccccc4[nH]3)nnc2n1	Scp1 inh 76 | Scp-1 conf 63 | MG interference inactive | Scp1 DSF 11
CC(NC(=O)CCC(=O)Nc1ccccc1O)c1ccccc1 (stereo not drawn)	none
N=C1C(c2nc3ccccc3s2)=C(O)CN1NC(=O)c1c[nH]c2ccccc12	Scp1 inh 64 | Scp-1 conf 54 | MG interference inactive | Scp1 DSF inactive
C[C@H](CO)N1C[C@H](C)[C@@H](CN(C)S(=O)(=O)c2ccc(F)cc2)Oc2ccc(NC(=O)c3ccncc3)cc2C1=O	Scp1 inh 59 (no result: PP1 inh, PP5 inh) | Scp-1 conf inactive | MG interference inactive
O=[N+]([O-])c1ccc(/C=N/Nc2nc3ccccc3o2)cc1	Scp1 inh 50 | Scp-1 conf 56 | MG interference inactive | Scp1 DSF inactive
CCOC(=O)C1=C(c2ccccc2)N=C2SCC(=O)N2C1c1ccc2c(c1)OCO2 (stereo not drawn)	none
CC/C(=N\NC(=O)CNC(=O)/C=C/c1ccco1)c1ccccc1	Scp1 inh 94.4 | Scp-1 conf inactive | MG interference inactive
CN1C(=O)c2ccccc2Cc2c(NCc3ccccc3)ncnc21	none (no result: Scp1 inh, PP1 inh, PP5 inh)
O=c1c2ccccc2sn1-c1ccc(S(=O)(=O)N2CCCCC2)cc1	none
NC(=O)COc1ccc(-n2cnnn2)cc1	Scp1 inh 68 | Scp-1 conf 52 | MG interference inactive | Scp1 DSF inactive
O=S(=O)(NC1CCSc2ccccc21)c1ccccc1 (stereo not drawn)	none
Cc1cccc(NC(=S)NC(=O)CC2CC(C)(C)OC2=O)c1 (stereo not drawn)	none | Scp-1 conf inactive | MG interference inactive
Cc1c(C(=O)NCCC2=CCCCC2)oc2ccc(S(=O)(=O)N3CCOCC3)cc12	none
CC(C)c1ccc2oc(-c3ccc(N)cc3)nc2c1	none
Cc1cccc(NC(=O)CSc2nc3[nH]c(=O)cc(O)c3s2)c1	Scp1 inh 61 | Scp-1 conf 37 | MG interference inactive | Scp1 DSF 14
